Measured values reported in PMC4198695 (Neoplasia (New York, N.Y.), 2014).

What was measured:
U87 glioblastoma cells = test: MTT toxicity assay, U87; format: cell-based; conditions: Homo sapiens, 168 h, read-out: IC50 (MTT assay), U87, 7 days incubation
Procedure, shortened: (§1)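 U87 (2.5 × 10^3) or U251 (5 × 10^3) cells per well were incubated 24 h at 37 °C. Medium was then replaced with test compound at 100, 33, 10, 3.3, 1, 0.3, 0.1 and 0.03 μM, in triplicate, for 7 days at 37 °C. Cells received 10% MTT in medium for 4 h, then solubilization solution. Absorbance was read at 570 nm with 690 nm background, and percent survival calculated versus control wells.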

U251 glioblastoma cells = test: MTT toxicity assay, U251; format: cell-based; conditions: Homo sapiens, U-251, 168 h, read-out: IC50 (MTT assay), U251, 7 days incubation
Procedure, shortened: as §1

U87 cells = test: Clonogenic proliferation assay, U87; format: cell-based, human; conditions: U87, 10 μM for 24 h, then 14 days drug-free
Procedure, shortened: (§2)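 Cells were seeded in 6-well plates in 6 replicates: U87 at 5 × 10^2 cells/well, U251 at 1 × 10^3 cells/well. After 24 h at 37 °C they were exposed to 10 μM test compound or drug-free medium for 24 h. Cells were then PBS-washed and grown 14 days drug-free, stained with 0.5% crystal violet for 30 min, and colonies counted. Survival was normalized to drug-free control.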

U251 cells = test: Clonogenic proliferation assay, U251; format: cell-based, human; conditions: U251, 10 μM for 24 h, then 14 days drug-free
Procedure, shortened: as §2

[1] = humans, twice daily; cited from earlier work

For `O=C(c1cc(Cc2n[nH]c(=O)c3ccccc23)ccc1F)N1CCN(C(=O)C2CC2)CC1` [Olaparib, 4-[3-(4-cyclopropanecarbonylpiperazine-1-carbonyl)-4-fluorobenzyl]-2H-phthalazin-1-one], the IC50 (U87 glioblastoma cells) was 23.8 ± 1.3 µM, the IC50 (U251 glioblastoma cells) was 5.5 ± 1.2 µM and the “decrease in number of surviving colonies” value (U87 cells) was 20-30%. For the same compound, the “cell survival rate normalized to control” value (U251 cells) was 46.9% and the maximum tolerated dose [1] was 400 mg.
